Measured values: ChEMBL document CHEMBL1152250, “Novel and orally active 5-(1,3,4-oxadiazol-2-yl)pyrimidine derivatives as selective FLT3 inhibitors” (Bioorg Med Chem Lett, 2008)

Tests used:
MOLM-13 [1] = experiment: Antiproliferative activity against human MOLM13 cells after 72 hrs by WST-1 assay; format: functional; conditions: MOLM-13, 72 h
Procedure, shortened: (§1)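 Cells kept in RPMI1640 with 10% heat-inactivated FBS, 1% penicillin and 1% streptomycin, seeded in 96-well plates and exposed to test compounds for 72 h. Viability read with WST-1 reagent. GI50 is the mean ± SEM of three experiments.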

Liver microsomes = experiment: Metabolic stability in human liver microsomes assessed as intrinsic clearance; format: ADME, Microsome
Procedure, shortened: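 Pooled human liver microsomes (0.2 mg protein/mL) with test compound at 0.1 or 1 μmol/L, 5 mmol/L NADPH, 100 mmol/L phosphate buffer pH 7.4, 6 mmol/L MgCl2 and 0.1 mmol/L EDTA. Cosolvent was DMSO (0.01 or 0.001 vol%) or methanol (1 vol%). Incubated at 37 °C for a fixed time, n = 1 or 2. Stopped with CH3CN containing internal standard and analysed by LC-MS or LC-MS/MS. Intrinsic clearance calculated from percent remaining.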

Mus musculus [2] = experiment: Toxicity to human MOLM13 cells xenografted SCID mouse assessed as mortality at 50 mg/kg, po bid after 5 days; format: organism-based, MOLM-13; parameters: dose 50 mg/kg, route oral; conditions: in vivo, 120 h
Procedure, shortened: (§2)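 MOLM-13 cells implanted subcutaneously in SCID mice. Compound given orally twice daily for 5 days at 50, 100 or 200 mg/kg, alongside an untreated control group. Mortality was scored per dose group, together with tumor volume as treated/control ratio and relative to day-0 volume.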

MOLM-13 [3] = experiment: Antitumor activity against human MOLM13 cells xenografted in SCID mouse assessed as minimal regressive tumor volume ratio at 100 mg/kg, po bid treated for 5 days measured after 7 days relative to control; format: functional
Procedure, shortened: (§3)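 SCID mice bearing subcutaneous MOLM-13 xenografts, 5 per group, dosed orally b.i.d. for 5 days. […] is the mean tumour volume ratio, treated to control. Regression is the mean tumour volume relative to the initial volume on day 0. Mortality and body weight were also recorded.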

[4] = Antiproliferative activity against human ML1 cells after 72 hrs by WST-1 assay; format: functional; conditions: ML1, 72 h; procedure, shortened: as §1
[5] = Antiproliferative activity against human HMC1 cells expressing FLT3-delta599 mutant after 72 hrs by WST-1 assay; format: functional; conditions: HMC1, 72 h; procedure, shortened: as §1
[6] = Antiproliferative activity against human HMC1 cells expressing FLT-D835Y mutant after 72 hrs by WST-1 assay; format: functional; conditions: HMC1, 72 h; procedure, shortened: as §1
Mus musculus [7] = experiment: Toxicity to human MOLM13 cells xenografted SCID mouse assessed as body weight loss at 200 mg/kg, po bid after 5 days; format: organism-based, MOLM-13; parameters: dose 200 mg/kg, route oral; conditions: in vivo, 120 h; procedure, shortened: as §3
MOLM-13 [8] = experiment: Antitumor activity against human MOLM13 cells xenografted in po dosed SCID mouse assessed as regression tumor volume ratio administered bid for 5 days; format: functional, organism-based; procedure, shortened: as §3
MOLM-13 [9] = experiment: Antitumor activity against human MOLM13 cells xenografted in po dosed SCID mouse assessed as tumor volume ratio administered bid for 5 days; format: functional, organism-based; procedure, shortened: as §3
Mus musculus [10] = experiment: Toxicity to human MOLM13 cells xenografted SCID mouse assessed as mortality at 100 mg/kg, po bid after 5 days; format: organism-based, MOLM-13; parameters: dose 100 mg/kg, route oral; conditions: in vivo, 120 h; procedure, shortened: as §2
MOLM-13 [11] = experiment: Antitumor activity against human MOLM13 cells xenografted in SCID mouse assessed as minimal regressive tumor volume ratio at 50 mg/kg, po bid treated for 5 days measured after 7 days relative to control; format: functional; procedure, shortened: as §3
MOLM-13 [12] = experiment: Antitumor activity against human MOLM13 cells xenografted in SCID mouse assessed as minimal tumor volume ratio at 50 mg/kg, po bid treated for 5 days measured after 7 days relative to control; format: functional; procedure, shortened: as §3
MOLM-13 [13] = experiment: Antitumor activity against human MOLM13 cells xenografted in SCID mouse assessed as minimal tumor volume ratio at 100 mg/kg, po bid treated for 5 days measured after 7 days relative to control; format: functional; procedure, shortened: as §3
[14] = molecular target: T1, Receptor-type tyrosine-protein kinase FLT3 (Homo sapiens, UniProt P36888); experiment: Inhibition of GST-tagged FLT3 by ELISA
T1 sequence (P36888 whole entry): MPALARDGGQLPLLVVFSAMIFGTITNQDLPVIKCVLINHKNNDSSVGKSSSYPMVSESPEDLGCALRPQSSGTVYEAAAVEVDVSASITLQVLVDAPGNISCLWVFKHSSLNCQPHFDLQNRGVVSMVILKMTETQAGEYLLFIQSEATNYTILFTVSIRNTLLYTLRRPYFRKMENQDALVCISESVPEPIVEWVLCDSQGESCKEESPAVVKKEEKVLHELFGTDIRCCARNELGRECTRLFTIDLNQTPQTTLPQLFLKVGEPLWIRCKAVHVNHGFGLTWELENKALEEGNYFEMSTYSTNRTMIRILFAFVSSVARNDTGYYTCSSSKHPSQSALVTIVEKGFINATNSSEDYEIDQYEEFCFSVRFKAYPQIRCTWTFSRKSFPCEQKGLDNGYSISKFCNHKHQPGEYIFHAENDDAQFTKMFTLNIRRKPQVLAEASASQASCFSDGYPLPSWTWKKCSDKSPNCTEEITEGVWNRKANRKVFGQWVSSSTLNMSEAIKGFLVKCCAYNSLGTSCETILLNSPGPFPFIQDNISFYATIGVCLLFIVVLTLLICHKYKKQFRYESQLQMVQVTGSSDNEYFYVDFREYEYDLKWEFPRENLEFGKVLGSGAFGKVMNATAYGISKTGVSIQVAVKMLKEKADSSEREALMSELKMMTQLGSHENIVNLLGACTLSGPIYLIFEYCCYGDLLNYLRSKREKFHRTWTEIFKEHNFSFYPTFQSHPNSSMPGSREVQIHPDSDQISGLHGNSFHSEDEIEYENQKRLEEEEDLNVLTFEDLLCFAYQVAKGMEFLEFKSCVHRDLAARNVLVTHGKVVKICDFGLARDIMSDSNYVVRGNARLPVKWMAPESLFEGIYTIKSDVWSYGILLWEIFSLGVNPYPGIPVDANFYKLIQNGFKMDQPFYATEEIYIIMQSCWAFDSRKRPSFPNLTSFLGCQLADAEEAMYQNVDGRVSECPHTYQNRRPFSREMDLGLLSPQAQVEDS

Mus musculus [15] = experiment: Toxicity to human MOLM13 cells xenografted SCID mouse assessed as mortality at 200 mg/kg, po bid after 5 days; format: organism-based, MOLM-13; parameters: dose 200 mg/kg, route oral; conditions: in vivo, 120 h; procedure, shortened: as §2
MOLM-13 [16] = experiment: Antitumor activity against human MOLM13 cells xenografted in SCID mouse assessed as minimal regressive tumor volume ratio at 100 mg/kg, po bid treated for 5 days measured after 4 days relative to control; format: functional; procedure, shortened: as §3
MOLM-13 [17] = experiment: Antitumor activity against human MOLM13 cells xenografted in SCID mouse assessed as tumor volume ratio at 200 mg/kg, po bid treated for 5 days measured after 10 days relative to control; format: functional; procedure, shortened: as §3
MOLM-13 [18] = experiment: Antitumor activity against human MOLM13 cells xenografted in SCID mouse assessed as minimal regressive tumor volume ratio at 200 mg/kg, po bid treated for 5 days measured after 10 days relative to control; format: functional; procedure, shortened: as §3
[19] = Metabolic stability in human liver microsomes

Compound	GI50 (MOLM-13 [1]) [nM]	clearance (Liver microsomes) [mL/min/kg]	other results
Oc1cc(CCNc2ncc(-c3nnc(C4CC4)o3)c(Nc3ccccc3)n2)ccn1	113	41.7	
c1ccc(Nc2nc(NCCc3ccncn3)ncc2-c2nnc(C3CC3)o2)cc1	775	73.3	
CCNc1nc(NCCc2ccncc2)ncc1-c1nnc(CN2C[C@@H](C)N[C@@H](C)C2)o1	94	13.3	Activity (Mus musculus [2]): Non-toxic; Ratio (MOLM-13 [3]): 0.12; GI50 [4]: > 10000 nM; GI50 [5]: 74 nM; GI50 [6]: 48 nM; Activity (Mus musculus [7]): Non-toxic; Activity (MOLM-13 [8]): Dose-dependent effect; Activity (MOLM-13 [9]): Dose-dependent effect; Activity (Mus musculus [10]): Non-toxic; Ratio (MOLM-13 [11]): 1.39; T/C (MOLM-13 [12]): 0.2; T/C (MOLM-13 [13]): 0.014
c1cc(CCNc2ncc(-c3nnc(CN4CCNCC4)o3)c(NC3CCC3)n2)ccn1	50	105	
CCCNc1nc(NCCc2cccs2)ncc1-c1nnc(C)o1			IC50 [14]: 373 nM
Oc1cccc(Nc2nc(NCCc3ccncc3)ncc2-c2nnc(C3CC3)o2)c1	10	267	IC50 [14]: 34 nM
CC(C)Nc1nc(NCCc2ccncc2)ncc1-c1nnc(CN2CCNCC2)o1	49	25	
Cc1cc(CCNc2ncc(-c3nnc(C4CC4)o3)c(Nc3ccccc3)n2)ccn1	137	367	
CCCNc1nc(NCCc2ccncc2)ncc1-c1nnc(CN2CCNCC2)o1	29	18.3	Activity (Mus musculus [2]): Non-toxic; GI50 [4]: 9110 nM; Activity (Mus musculus [15]): Non-toxic; GI50 [5]: 74 nM; GI50 [6]: 65 nM; Activity (Mus musculus [7]): Non-toxic; Activity (MOLM-13 [8]): Dose-dependent effect; Activity (MOLM-13 [9]): Dose-dependent effect; Ratio (MOLM-13 [16]): 0.571; Activity (Mus musculus [10]): Non-toxic; T/C (MOLM-13 [17]): 0.006; Ratio (MOLM-13 [18]): 0.098; T/C (MOLM-13 [13]): 0.1
CCCNc1nc(NCCc2ccncc2)ncc1-c1nnc(CNCCN(C)C)o1	78	50	
CCCNc1nc(NCCc2ccncc2)ncc1-c1nnc(CO)o1	56	35	GI50 [4]: 5960 nM; GI50 [5]: 76 nM; GI50 [6]: 116 nM
[O-][n+]1ccc(CCNc2ncc(-c3nnc(C4CC4)o3)c(Nc3ccccc3)n2)cc1	3610	3.33	
CNc1nc(NCCc2ccncc2)ncc1-c1nnc(CN2CCN(C)CC2)o1	262	1.67	
N#Cc1cc(CCNc2ncc(-c3nnc(C4CC4)o3)c(Nc3ccccc3)n2)ccn1	10000		
CNc1nc(NCCc2ccncc2)ncc1-c1nnc(C2CC2)o1	139	20	IC50 [14]: 35 nM
Cc1ccc(Nc2nc(NCCc3ccncc3)ncc2-c2nnc(C3CC3)o2)cc1	23	183	IC50 [14]: 106 nM
CCCNc1nc(NCCc2ccncc2)ncc1-c1nnc(CN(C)C)o1	73	183	Activity (Mus musculus [2]): Non-toxic; T/C (MOLM-13 [12]): 0.45
c1ccc(Nc2nc(NCCc3ccncc3)ncc2-c2nnc(CN3CCNCC3)o2)cc1	74	38.3	
CCOc1nc(NCCc2ccncc2)ncc1-c1nnc(C2CC2)o1	263	23.3	IC50 [14]: 80 nM

Compound	GI50 (MOLM-13 [1]) [nM]	clearance (Liver microsomes) [mL/min/kg]	other results
CCNc1nc(NCCc2ccncc2)ncc1-c1nnc(CN2CCN(C)CC2)o1	102	45	Activity (Mus musculus [2]): Non-toxic; GI50 [4]: > 10000 nM; GI50 [5]: 114 nM; GI50 [6]: 63 nM; Activity (Mus musculus [7]): Non-toxic; T/C (MOLM-13 [12]): 0.24
Cc1ccccc1Nc1nc(NCCc2ccncc2)ncc1-c1nnc(C2CC2)o1	40	217	IC50 [14]: 134 nM
CCCNc1nc(NCCc2ccncc2)ncc1-c1nnc(CN2C[C@@H](C)N[C@@H](C)C2)o1	43	115	
FCCCNc1nc(NCCc2ccncc2)ncc1-c1nnc(CN2CCNCC2)o1	99	1.67	
CCCNc1nc(NCCc2ccncc2)ncc1-c1nnc(CN2CCOCC2)o1	43	167	
OCCNc1nc(NCCc2ccncc2)ncc1-c1nnc(C2CC2)o1	123	20	IC50 [14]: 63 nM
CCCNc1nc(NCCc2ccncc2)ncc1-c1nnc(CN2CCN(C)CC2)o1	19	81.7	Activity (Mus musculus [2]): Non-toxic; GI50 [4]: > 10000 nM; GI50 [5]: 37 nM; GI50 [6]: 31 nM; Activity (Mus musculus [7]): Non-toxic
CCCNc1nc(NCCc2ccncc2)ncc1-c1nnc(CN2CCN(C(C)=O)CC2)o1	66	137	
Oc1ccc(Nc2nc(NCCc3ccncc3)ncc2-c2nnc(C3CC3)o2)cc1	3.2		IC50 [14]: 4.8 nM
CCCOc1nc(NCCc2ccncc2)ncc1-c1nnc(CN2CCN(C)CC2)o1	308	11.7	
CCCNc1nc(NCCc2ccncc2)ncc1-c1nnc(CN2CCC(N)CC2)o1	74	50	
CS(=O)(=O)CCNc1nc(NCCc2ccncc2)ncc1-c1nnc(C2CC2)o1	588		IC50 [14]: 515 nM
Nc1ccc(CCNc2ncc(-c3nnc(C4CC4)o3)c(Nc3ccccc3)n2)cc1	287	68.3	
CN1CCN(Cc2nnc(-c3cnc(NCCc4ccncc4)nc3NCC3CC3)o2)CC1	52	86.7	
c1ccc(Nc2nc(NCCc3ccncc3)ncc2-c2nnc(C3CC3)o2)cc1	40	317	IC50 [14]: 47 nM
CCCNc1nc(NCCc2ccncc2)ncc1-c1nnc(C2CC2)o1	36	217	Activity (Mus musculus [2]): Non-toxic; GI50 [4]: 4320 nM; GI50 [5]: 36 nM; GI50 [6]: 52 nM; Activity (Mus musculus [7]): Non-toxic; IC50 [14]: 4.9 nM; T/C (MOLM-13 [12]): 0.47; T/C (MOLM-13 [13]): 0.34; Activity [19]: Unstable
COc1cc(CCNc2ncc(-c3nnc(C4CC4)o3)c(Nc3ccccc3)n2)ccn1	999		
CCCNc1nc(NCCc2ccncc2)ncc1-c1nnc(CN2CCN(CCO)CC2)o1	57	50	
Oc1ccc(CCNc2ncc(-c3nnc(C4CC4)o3)c(Nc3ccccc3)n2)cc1	44	85	
